In the library only some 12% were active in any assay of this set; here they are far more common.
WT yeast gro inh: growth inhibition of WT yeast, mitochondrial fusion screen | AID 1362 | mitochondrial fusion phenotypic screen, WT strain | inhibition, % at 10 µM | 190,000 tested, 2.1% active; in the data active means inhibition above about 58%; tested in S. cerevisiae
ROMK mod: human ROMK K+ channel modulation, primary screen; P48048; Tet-inducible ROMK, thallium flux fluorescence; actives lie on both sides; B-score at 10 µM; 130,000 tested, 2% active; AID 1918;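 active means signal ratio slope over the read window, or its plate-corrected B-score, at least 3 SD from the plate mean, either direction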;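 further: B-score of the F/F0 ratio slope over 7 to 12 s after thallium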
Diaphorase act: counter-screen for diaphorase-based assays: diaphorase activators and chemical reducers; 190,000 tested, 0.005% active; Diaphorase/resazurin coupled assay, resorufin fluorescence, 16 min; hits give high values; 1 = vehicle wells, 0 = NADH-free wells; activation factor at 20 µM;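 active means diaphorase activity raised at least twofold by the compound at 20 µM; inactive means activation factor below 2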
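test system = bacterial diaphorase enzyme (C. kluyveri) | quantity = enzyme 0.07 U/mL final | reagent = NADH substrate 0.114 mM plus resazurin dye 0.1 mM, final | incubation = 16 min enzyme reaction, ambient temperature | buffer or medium = HEPES pH 7.4 buffer with MgCl2 and Tween 20 | signal = fluorescence of resorufin, 544 nm excitation, 590 nm emission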
Diaph inh CS: diaphorase inhibition or chemical oxidation counter-screen; 190,000 tested, 0.69% active; inhibition, % at 20 µM; AID 1217; diaphorase resazurin-to-resorufin fluorescence, NADH, 16 min; bacterial (C. kluyveri) enzyme, not human;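 active means primary screen inhibition at 20 µM above a set limit, cut at about 50% in these data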
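System: Bacterial diaphorase enzyme (C. kluyveri) | Incubation: 16-min room-temperature incubation before reading | Benchmarks: No-NADH positive control and DMSO neutral control | Measured by: Resorufin fluorescence 544/590 nm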
Cl transport mod: modulates chloride dependent transport by human KCC2; Q9H2X9; KCC2 cells, thallium flux FluoZin-2 fluorescence; 190,000 tested, 2.2% active; B-score of Tl+ flux slope (higher = more flux/activation; lower = inhibition) at 10 µM; AID 1456;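 active means thallium flux slope and its plate-corrected score both differing from the plate sample mean at a set confidence after two filtering rounds, in either direction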;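 further: slope of fluorescence scaled to starting intensity during 10 to 20 s after thallium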
L major viab: reduces viability of Leishmania major promastigotes | resazurin fluorescence viability | inhibition, % at 10 µM | 200,000 tested, 9% active | AID 1063; in the data active means inhibition above about 50%;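 further: promastigotes grown with compound for 44 hours at 28 °C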
KCC2 secondary: KCC2 (human) modulation, secondary assay. shares compounds with Cl transport mod. HEK293-KCC2, thallium flux, FluoZin2 fluorescence; hits give high values. normalised thallium flux (F/F0 slope) at 10 µM. 3,700 tested, 15% active;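 active means thallium flux slope above the same plate's solvent-only control mean plus 3 SD; inconclusive means the two replicate wells disagree; inactive means no significant difference from solvent-only control wells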
KCC2 bumet counter: thallium flux despite bumetanide block in KCC2 cells, secondary assay 3; AID 1714; HEK293-KCC2 + bumetanide/ouabain, thallium flux FluoZin2; hits give high values; normalized thallium flux at 10 µM; shares compounds with Cl transport mod; 3,700 tested, 49% active;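 active means thallium entry rate above the same plate's blocked-transporter control wells by more than 3 SD; inconclusive means the two repeat wells disagree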;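 further: raw slope of fluorescence over initial fluorescence between 10 and 20 s after thallium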
KCC2 secondary2: KCC2 (human) modulation, second secondary assay; shares compounds with Cl transport mod; HEK293-KCC2, thallium flux FluoZin2 fluorescence; actives lie on both sides; F/F0 rise rate, 10–20 s post-thallium; normalized thallium flux at 10 µM; 3,700 tested, 23% active; AID 1715;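 active means thallium flux slope more than 3 SD above or below the plate's solvent-only control mean, mostly below; inconclusive means the two repeat wells disagreed; inactive means no significant shift from solvent-only controls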
HEK293 Tl flux: acts in parental HEK cells, KCC2 counter-screen; shares compounds with Cl transport mod; HEK293 parental cells, thallium flux FluoZin2, ouabain; baseline-ratio fluorescence slope, 10–20 s after thallium; thallium flux rate (normalised fluorescence) at 10 µM; 3,700 tested, 46% active;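 active means thallium flux rate significantly above the same plate's solvent-only control wells, beyond their mean plus 3 SD; inconclusive means the two replicate wells gave conflicting results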
KCC2 retest ouab: modulates human KCC2 on retest with ouabain; shares compounds with Cl transport mod; HEK293-KCC2, thallium flux FluoZin2 fluorescence; bidirectional: low = inhibitor, high = activator; raw Tl+ flux slope (below DMSO = inhibition, above = activation) at 10 µM; 3,700 tested, 48% active; AID 1717;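 active means thallium flux slope beyond 3 SD from same-plate DMSO control mean in most replicates, usually higher, sometimes lower; inconclusive means repeat tests gave conflicting results; inactive means no significant difference from controls in most replicates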;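 further: slope of initial-normalized fluorescence between seconds 10 and 20 after thallium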
HEK counter2: counter-screen for KCC2 modulators: effect in parental HEK293 cells; shares compounds with Cl transport mod; thallium flux FluoZin-2 fluorescence slope; thallium flux slope at 10 µM; 3,700 tested, 33% active; AID 1718;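 active means thallium flux slope above the same plate's solvent-control mean plus 3 SD in both duplicate wells; inconclusive means duplicate wells that disagreed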;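 further: run without ouabain in cells lacking the KCC2 cotransporter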
Numbers stand for hits; 0 = inactive; ? = inconclusive; - = no result shown.

SMILES	WT yeast gro inh	ROMK mod	Diaphorase act	Diaph inh CS	Cl transport mod	L major viab	KCC2 secondary	KCC2 bumet counter	KCC2 secondary2	HEK293 Tl flux	KCC2 retest ouab	HEK counter2
S=c1nc(-c2ccccc2)c(-c2ccccc2)n[nH]1	-	-	-	-	6	-	0	0.014	0	0.016	?	0.02
Cc1nn(-c2ccccc2)c(C)c1/C=N/n1c(-c2ccccc2Br)n[nH]c1=S	-	-	-	-	10	-	0	0.042	0	0.011	?	?
S=c1[nH]nc(-c2ccc(Cl)cc2)n1/N=C/c1ccco1	-	-	-	-	21	-	0	0.029	?	0.022	0.033	0.02
CCOC(=O)C1=C(Cc2ccc(OC)cc2)C(=O)c2ccccc2C1=O	0	-	0	0	6.6	0	0	0.0082	0	0.011	0	?
S=c1[nH]nc(COc2ccccc2)n1/N=C/c1ccco1	0	-	0	0	0	0	-	-	-	-	-	-
CC1(C)CC(=O)C(C=NCCN2CCN(CCc3ccccc3)CC2)=C(O)C1	0	0	0	0	0	0	-	-	-	-	-	-
S=c1[nH]nc(COc2ccc(Cl)cc2)n1C1CCCCC1	0	0	0	0	2.5	0	0	0.015	0	0.012	?	0.015
COc1cccc(/C=c2\s/c(=C/C(=O)c3ccc(C)cc3)[nH]c2=O)c1OC	0	-	0	0	4.7	0	0	?	0	0.011	0.026	?
Cc1ncccc1C(=O)N1CCCC(CNC(=O)c2ccc(-c3ccccc3)cc2)C1 (stereo not given)	0	0	0	0	-4.4	0	0	0	?	0	0.017	0
O=C(CCc1nnc(-c2ccc(-c3ccccc3)cc2)o1)NCCc1ccccn1	0	0	0	0	-3.2	0	0	0	0	0	?	?
Cc1[nH]n(-c2ccccc2)c(=O)c1C=Nc1cnc2ccccc2c1	0	0	0	0	0	0	-	-	-	-	-	-
CCCn1nc([N+](=O)[O-])c(C(C#N)c2nc3ccccc3o2)c(Cl)c1=O (stereo not given)	0	-	0	0	-6.6	0	0	?	0.022	0.0058	0.012	0
COc1ccc(-c2nnc(SCC(=O)N3CCc4ccccc4C3)o2)cc1	0	0	0	0	-3.5	0	?	0	0	?	0.016	0
CCC(=O)NNC(=O)c1cc(COc2cc(Cl)cc(Cl)c2)on1	-	0	-	-	8.6	-	0	0.018	0	0.017	?	0.014
CC1CCN(C(=O)c2ccc(CNc3c(N4CCCC4)c(=O)c3=O)cc2)CC1	-	0	-	-	0	-	-	-	-	-	-	-
FC(F)(F)c1n[nH]c(=S)n1/N=C/c1ccco1	0	-	0	0	0	0	-	-	-	-	-	-
CC(C)(C)C(=O)NC(=S)NNC(=O)c1ccc(Cl)cc1Cl	0	0	0	0	38	0	0.031	0.05	0	0.053	0.058	0.017
CCOC(=O)c1c(N2C(=O)C=CC2=O)sc(C)c1C	0	-	0	0	-	0	-	-	-	-	-	-
CC(C)(C)c1ccc(OCC(=O)NNC(=O)c2cccnc2)cc1	0	0	0	0	-	0	-	-	-	-	-	-
Cc1cccc(C)c1-n1cccc1/C=C1\SC(=S)N(c2cccc(C(=O)O)c2)C1=O	84	0	0	0	-4.5	0	0	0	0	0.0054	0.015	0.0083
